Results reported in ChEMBL document CHEMBL2375290, “Nonclassical antifolates, part 3: synthesis, biological evaluation and molecular modeling study of some new 2-heteroarylthio-quinazolin-4-ones” (Eur J Med Chem, 2013).
In brackets after ≈: the same amount, converted by molar mass.

How the values were obtained:
T47D = assay: Cytotoxicity against human T47D cells at 10 uM after 48 hrs by coulter counter analysis; type: functional; conditions: read-out: GI
Hs-578T = assay: Cytotoxicity against human Hs578T cells at 10 uM after 48 hrs by coulter counter analysis; type: functional; conditions: read-out: GI
MCF7 = assay: Cytotoxicity against human MCF7 cells at 10 uM after 48 hrs by coulter counter analysis; type: functional; conditions: MCF7, 48 h, read-out: GI
MDA-MB-231 = assay: Cytotoxicity against human MDA-MB-231 cells at 10 uM after 48 hrs by coulter counter analysis; type: functional; conditions: MDA-MB-231, 48 h, read-out: GI
PC-3 = assay: Cytotoxicity against human PC3 cells at 10 uM after 48 hrs by coulter counter analysis; type: functional; conditions: PC-3, 48 h, read-out: GI
UO-31 = assay: Cytotoxicity against human UO31 cells at 10 uM after 48 hrs by coulter counter analysis; type: functional; conditions: UO-31, 48 h, read-out: GI
RXF 393 = assay: Cytotoxicity against human RXF393 cells at 10 uM after 48 hrs by coulter counter analysis; type: functional; conditions: RXF 393, 48 h, read-out: GI
SN12C = assay: Cytotoxicity against human SN12C cells at 10 uM after 48 hrs by coulter counter analysis; type: functional; conditions: read-out: GI
A498 = assay: Cytotoxicity against human A498 cells at 10 uM after 48 hrs by coulter counter analysis; type: functional; conditions: A498, 48 h, read-out: GI
CAKI-1 = assay: Cytotoxicity against human Caki1 cells at 10 uM after 48 hrs by coulter counter analysis; type: functional; conditions: CAKI-1, 48 h, read-out: GI
[1] = Cytotoxicity against human NCI-ADR-RES cells at 10 uM after 48 hrs by coulter counter analysis; type: functional; conditions: read-out: GI
OVCAR-4 = assay: Cytotoxicity against human OVCAR4 cells at 10 uM after 48 hrs by coulter counter analysis; type: functional; conditions: OVCAR-4, 48 h, read-out: GI
UACC-62 = assay: Cytotoxicity against human UACC62 cells at 10 uM after 48 hrs by coulter counter analysis; type: functional; conditions: UACC-62, 48 h, read-out: GI
IGROV-1 = assay: Cytotoxicity against human IGROV1 cells at 10 uM after 48 hrs by coulter counter analysis; type: functional; conditions: IGROV-1, 48 h, read-out: GI
SK-MEL-5 = assay: Cytotoxicity against human SK-MEL-5 cells at 10 uM after 48 hrs by coulter counter analysis; type: functional; conditions: SK-MEL-5, 48 h, read-out: GI
Malme-3M = assay: Cytotoxicity against human MALME-3M cells at 10 uM after 48 hrs by coulter counter analysis; type: functional; conditions: read-out: GI
MDA-MB-435 = assay: Cytotoxicity against human MDA-MB-435 cells at 10 uM after 48 hrs by coulter counter analysis; type: functional; conditions: MDA-MB-435, 48 h, read-out: GI
SNB-75 = assay: Cytotoxicity against human SNB75 cells at 10 uM after 48 hrs by coulter counter analysis; type: functional; conditions: SNB-75, 48 h, read-out: GI
LOX IMVI = assay: Cytotoxicity against human LOXIMVI cells at 10 uM after 48 hrs by coulter counter analysis; type: functional; conditions: read-out: GI
SNB-19 = assay: Cytotoxicity against human SNB19 cells at 10 uM after 48 hrs by coulter counter analysis; type: functional; conditions: SNB-19, 48 h, read-out: GI
NCI-H522 = assay: Cytotoxicity against human NCI-H522 cells at 10 uM after 48 hrs by coulter counter analysis; type: functional; conditions: NCI-H522, 48 h, read-out: GI
SF-295 = assay: Cytotoxicity against human SF295 cells at 10 uM after 48 hrs by coulter counter analysis; type: functional; conditions: SF-295, 48 h, read-out: GI
NCI-H23 = assay: Cytotoxicity against human NCI-H23 cells at 10 uM after 48 hrs by coulter counter analysis; type: functional; conditions: NCI-H23, 48 h, read-out: GI
[2] = Cytotoxicity against human EKVX cells at 10 uM after 48 hrs by coulter counter analysis; type: functional; conditions: read-out: GI
NCI-H226 = assay: Cytotoxicity against human NCI-H226 cells at 10 uM after 48 hrs by coulter counter analysis; type: functional; conditions: NCI-H226, 48 h, read-out: GI
A549 = assay: Cytotoxicity against human A549/ATCC cells at 10 uM after 48 hrs by coulter counter analysis; type: functional; conditions: A549, 48 h, read-out: GI
RPMI-8226 = assay: Cytotoxicity against human RPMI8226 cells at 10 uM after 48 hrs by coulter counter analysis; type: functional; conditions: RPMI-8226, 48 h, read-out: GI
SR = assay: Cytotoxicity against human SR cells at 10 uM after 48 hrs by coulter counter analysis; type: functional; conditions: read-out: GI
MOLT-4 = assay: Cytotoxicity against human MOLT4 cells at 10 uM after 48 hrs by coulter counter analysis; type: functional; conditions: MOLT-4, 48 h, read-out: GI
CCRF-CEM = assay: Cytotoxicity against human CCRF-CEM cells at 10 uM after 48 hrs by coulter counter analysis; type: functional; conditions: read-out: GI
HL-60(TB) = assay: Cytotoxicity against human HL-60(TB) cells at 10 uM after 48 hrs by coulter counter analysis; type: functional; conditions: HL-60, 48 h, read-out: GI
Escherichia coli [3] = assay: Antimicrobial activity against Escherichia coli after 24 hrs by micro-dilution susceptibility method
Bacillus subtilis [4] = assay: Antimicrobial activity against Bacillus subtilis after 24 hrs by micro-dilution susceptibility method; type: functional
In short: (§1)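 Broth microdilution in Müller-Hinton broth against S. aureus IFO 3060, B. subtilis IFO 3007, E. coli IFO 3301 and P. aeruginosa IFO 3448. These are the same standard strains used in the disc-diffusion primary screen. Compounds were solubilized in DMSO. MIC recorded as the minimal inhibitory concentration.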

Staphylococcus aureus [5] = assay: Antimicrobial activity against Staphylococcus aureus after 24 hrs by micro-dilution susceptibility method; type: functional; in short: as §1
Pseudomonas aeruginosa = assay: Antimicrobial activity against Pseudomonas aeruginosa at 200 ug after 24 hrs by agar disc diffusion method; type: functional; conditions: read-out: DIZ
Escherichia coli [6] = assay: Antimicrobial activity against Escherichia coli at 200 ug after 24 hrs by agar disc diffusion method; type: functional; conditions: read-out: DIZ
Micrococcus luteus = assay: Antimicrobial activity against Micrococcus luteus at 200 ug after 24 hrs by agar disc diffusion method; type: functional; conditions: read-out: DIZ
Bacillus subtilis [7] = assay: Antimicrobial activity against Bacillus subtilis at 200 ug after 24 hrs by agar disc diffusion method; type: functional; conditions: read-out: DIZ
Dihydrofolate reductase = target: T1, Dihydrofolate reductase (Bos taurus, UniProt P00376); assay: Inhibition of bovine DHFR after 2 mins by spectrophotometry
T1 sequence (P00376 whole entry): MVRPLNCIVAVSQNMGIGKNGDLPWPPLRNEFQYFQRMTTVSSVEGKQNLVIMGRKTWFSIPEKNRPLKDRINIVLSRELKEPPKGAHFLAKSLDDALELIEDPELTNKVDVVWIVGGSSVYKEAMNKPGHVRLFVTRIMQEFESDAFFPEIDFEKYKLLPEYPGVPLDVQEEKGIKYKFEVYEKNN

Staphylococcus aureus [8] = assay: Antimicrobial activity against Staphylococcus aureus at 200 ug after 24 hrs by agar disc diffusion method; type: functional; conditions: read-out: DIZ

In the case of `COc1cc2nc(Sc3ncccc3C(=O)O)n(-c3ccccc3)c(=O)c2cc1OC`, the inhibition of growth at 10 µM (T47D) is reported as less than 10%, the inhibition of growth at 10 µM (Hs-578T) is reported as less than 10% and the inhibition of growth at 10 µM (MCF7) is reported as less than 10%. For the same compound, the inhibition of growth at 10 µM (MDA-MB-231) was less than 10%, the inhibition of growth at 10 µM (PC-3) was less than 10% and the inhibition of growth at 10 µM (UO-31) was 12%. The inhibition of growth at 10 µM (RXF 393) was less than 10%, the inhibition of growth at 10 µM (SN12C) was less than 10% and the inhibition of growth at 10 µM (A498) was less than 10%. The inhibition of growth at 10 µM (CAKI-1) was 17.7%, the inhibition of growth at 10 µM [1] was less than 10% and the inhibition of growth at 10 µM (OVCAR-4) was less than 10%. For the same compound, the inhibition of growth at 10 µM (UACC-62) was less than 10%, the inhibition of growth at 10 µM (IGROV-1) was less than 10% and the inhibition of growth at 10 µM (SK-MEL-5) was less than 10%. It also gave an inhibition of growth at 10 µM (Malme-3M) of less than 10%, an inhibition of growth at 10 µM (MDA-MB-435) of less than 10% and an inhibition of growth at 10 µM (SNB-75) of less than 10%. It also gave an inhibition of growth at 10 µM (LOX IMVI) of less than 10%, an inhibition of growth at 10 µM (SNB-19) of less than 10% and an inhibition of growth at 10 µM (NCI-H522) of 11.4%. The inhibition of growth at 10 µM (SF-295) was less than 10%, the inhibition of growth at 10 µM (NCI-H23) was less than 10% and the inhibition of growth at 10 µM [2] was less than 10%. For the same compound, the inhibition of growth at 10 µM (NCI-H226) was 12%, the inhibition of growth at 10 µM (A549) was less than 10% and the inhibition of growth at 10 µM (RPMI-8226) was less than 10%. For the same compound, the inhibition of growth at 10 µM (SR) was less than 10%, the inhibition of growth at 10 µM (MOLT-4) was less than 10% and the inhibition of growth at 10 µM (CCRF-CEM) was less than 10%. The inhibition of growth at 10 µM (HL-60(TB)) was less than 10%, the MIC (Escherichia coli [3]) was 2 µg/mL (≈ 4.59 µM) and the MIC (Bacillus subtilis [4]) was 4 µg/mL (≈ 9.19 µM). The MIC (Staphylococcus aureus [5]) was 4 µg/mL (≈ 9.19 µM), the zone of inhibition at 200 µg/disc (Pseudomonas aeruginosa) was 8 mm and the zone of inhibition at 200 µg/disc (Escherichia coli [6]) was 22 mm. It also gave a zone of inhibition at 200 µg/disc (Micrococcus luteus) of 15 mm, a zone of inhibition at 200 µg/disc (Bacillus subtilis [7]) of 22 mm and an IC50 (Dihydrofolate reductase) of 7 µM. It also gave a zone of inhibition at 200 µg/disc (Staphylococcus aureus [8]) of 20 mm.
Work on `COc1cc2nc(Sc3cc([N+](=O)[O-])ccc3C(=O)O)n(-c3ccccc3)c(=O)c2cc1OC` yielded an MIC (Escherichia coli [3]) of 2 µg/mL (≈ 4.17 µM), an MIC (Bacillus subtilis [4]) of 4 µg/mL (≈ 8.34 µM) and an MIC (Staphylococcus aureus [5]) of 8 µg/mL (≈ 16.7 µM). It also gave a zone of inhibition at 200 µg/disc (Pseudomonas aeruginosa) of 8 mm, a zone of inhibition at 200 µg/disc (Escherichia coli [6]) of 22 mm and a zone of inhibition at 200 µg/disc (Micrococcus luteus) of 8 mm. The zone of inhibition at 200 µg/disc (Bacillus subtilis [7]) was 20 mm, the IC50 (Dihydrofolate reductase) was 10 µM and the zone of inhibition at 200 µg/disc (Staphylococcus aureus [8]) was 18 mm.
Work on `CCOC(=O)c1nc(N)sc1Sc1nc2ccc(C)cc2c(=O)n1-c1ccccc1` yielded an MIC (Escherichia coli [3]) of 4 µg/mL (≈ 9.12 µM), an MIC (Bacillus subtilis [4]) of 2 µg/mL (≈ 4.56 µM) and an MIC (Staphylococcus aureus [5]) of 2 µg/mL (≈ 4.56 µM). For the same compound, the zone of inhibition at 200 µg/disc (Pseudomonas aeruginosa) was 12 mm, the zone of inhibition at 200 µg/disc (Escherichia coli [6]) was 18 mm and the zone of inhibition at 200 µg/disc (Micrococcus luteus) was 14 mm. It also gave a zone of inhibition at 200 µg/disc (Bacillus subtilis [7]) of 26 mm, an IC50 (Dihydrofolate reductase) of 1 µM and a zone of inhibition at 200 µg/disc (Staphylococcus aureus [8]) of 24 mm.
